According to article PMC11776411 (Journal of Hepatocellular Carcinoma, 2025):

Key:
Huh7 cells [1] = assay: NAC intervention experiment; assay type: cell-based, human; settings: 5 or 10 mm N-acetylcysteine with 10 μM 6c for 24, 48, 72 h
Huh7 cells [2] = assay: MTT cell viability assay, Huh7; assay type: cell-based, human; settings: for IC50: Homo sapiens, Huh-7, 72 h, read-out: IC50 (μM) Huh7
HepG2 cells = assay: MTT cell viability assay, HepG2; assay type: cell-based, human; settings: for IC50: Homo sapiens, HepG2, 72 h, read-out: IC50 (μM) HepG2
[3] = test system: LO2 cells (normal human hepatocytes); assay: MTT cytotoxicity assay, normal liver cells LO2; assay type: cell-based; settings: L02, 72 h, read-out: IC50 (μM) LO2
Outline: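 LO2 normal human hepatocytes were grown in DMEM with 10% FBS and seeded at 5×10^3 cells per well overnight. Test compound was added at 0.1, 0.3, 1, 3, 10, 30 and 100 μM for up to 72 h. Viability was read by MTT: 0.5 mg/mL for 4 h, medium removed, DMSO added, absorbance measured. Experiments were repeated at least three times.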

Hep3B cells = assay: MTT cell viability assay, Hep3B; assay type: cell-based, human; settings: for IC50: Homo sapiens, Hep3B, 72 h, read-out: IC50 (μM) Hep3B
Huh7 cells [4] = assay: Ferroptosis inhibitor; assay type: cell-based, human; settings: Huh7, co-treated with 10 μM 6c for 72 h

Row | Structure (SMILES) | IC50 (Huh7 cells [2]) [µM] | IC50 (HepG2 cells) [µM] | IC50 [3] [µM] | IC50 (Hep3B cells) [µM] | other results
1 | CC(=O)N[C@@H](CS)C(=O)O [N-acetylcysteine] | – | – | – | – | reversal of 6c inhibition of proliferation (Huh7 cells [1]): reversed the inhibitory effect of 6c on proliferation of Huh7 cells in time- and concentration-dependent manner
2 | CNC(=O)c1cc(Oc2ccc(NC(=O)Nc3ccc(Cl)c(C(F)(F)F)c3)cc2)ccn1 [Sorafenib] | 3.09 ± 0.08 | 6.45 ± 0.32 | 8.63 ± 0.12 | – | –
3 | CNC(=O)c1cc(Oc2ccc(N)cc2)ccn1 [Compound 1, 4-(4-aminophenoxy)-N-methyl-2-pyridinecarboxamide] | > 100 | – | – | > 100 | –
4 | Clc1cccc(CN=C2Nc3ccccc3NC23CCNCC3)c1 [Liproxstatin-1] | – | – | – | – | reversal of 6c-induced cell death (Huh7 cells [4]): reversed cell death in a concentration-dependent manner
5 | C[C@H]1[C@H](OC(=O)CCC(=O)O)O[C@@H]2O[C@@]3(C)CC[C@H]4[C@H](C)CC[C@@H]1[C@@]24OO3 [AS, Artesunate] | 47.5 ± 1.39 | 42.8 ± 1.44 | 72.3 ± 1.37 | 44.2 ± 2.16 | Selectivity Index SI 2 (Huh7 cells [2]; SI2 = IC50 LO2/IC50 Huh7): 1.5; Selectivity Index SI 1 (HepG2 cells; SI1 = IC50 LO2/IC50 HepG2): 1.7; Selectivity Index SI 3 (Hep3B cells; SI3 = IC50 LO2/IC50 Hep3B): 1.6
